The sample as a whole holds a higher share of hits than the screen did.
T cruzi repl – T. cruzi replication inhibition; inhibition, % (concentration not given with the values); T. cruzi beta-gal in NIH3T3, luminescence, 90 h; 1.4% of 300,000 active; AID 1885;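 active = mean inhibition across valid replicates above about 55%, limit read from the data; inconclusive = mean below that limit but half or more replicates reach it; inactive = mean below it, under half of replicates reach it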;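 note: signal also drops with host cell toxicity which is not excluded here; 0% = plate median of DMSO wells and 100% = zero luminescence signal; higher percent means less beta-gal luminescence so fewer parasites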
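Incubation – ≥90 h infection period, 3 h prior cell attachment · System – NIH/3T3 fibroblasts plus reporter T. cruzi · Doses – compound pinned at 50 nL/well, DMSO · Read-out basis – percent inhibition of parasite-derived β-gal signal · Signal – luminescent β-galactosidase signal after 60 min lysis · Also added – 5000 T. cruzi trypomastigotes/well · Medium – Low-serum DMEM with 2% FBS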
HSF1 activator – increases HSF-1 driven luciferase reporter signal; NIH3T3-HGL HSF-1 luciferase reporter, MG132, 8 h; 100% = twice DMSO control signal; activation, % at 9 µM; 1.7% of 300,000 active;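 active = mean replicate activation of at least 50% with a set share of replicates each reaching 50%; inconclusive = only one of those two conditions met; inactive = mean below 50% and too few replicates reaching it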;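 note: 0% = median of the neutral control wells and 100% = twice that signal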
L major viab – reduces viability of Leishmania major promastigotes; resazurin fluorescence viability; inhibition, % at 10 µM; 9% of 200,000 active; AID 1063; in the data active = inhibition above about 50%;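 note: promastigotes grown with compound for 44 hours at 28 °C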
HSF1 inhib – HSF1 inhibition; NIH3T3-HGL HSE-luciferase, MG132-induced, luminescence 8 h; stronger effect = lower value; activity change, negative = inhibition, % at 7.5 µM (by protocol); 0.77% of 300,000 active; AID 2098;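 active = more than half of replicate wells show activity change below -50%, luminescence cut by over half; inconclusive = some wells, but at most half, below -50%; inactive = no replicate well below -50%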;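 note: luciferase reports HSF-1 transcriptional activity via heat shock element; 0% = median of DMSO wells and -100% = zero luminescence signal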
Hsp70 activator – switches on Hsp70 transcription; activation, % at 10 µM; HeLa Hsp70 promoter luciferase reporter, luminescence; scaled: vehicle 0, proteasome-inhibitor control 100%; 0.04% of 200,000 active;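 active = activation above the mean across all tested compounds plus 3 SD, cutoff set per campaign, cut at about 5.5% in these data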;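 note: 100% = MG132 at 30 µM as the positive control and 0% = DMSO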
Active calls of the source: *; ? = inconclusive; / = not tested or not shown.

SMILES | T cruzi repl | HSF1 activator | L major viab | HSF1 inhib | Hsp70 activator
Cc1ccc(C(=O)NNC(=O)CCn2nnc3ccccc32)cc1 | -10 | -2 | -8 | -6 | 0
COc1ccc(O)c(C(=O)CC(=O)c2ccccc2)c1 | -1 | 37 | 23 | 4 | 0
COc1ccc(NC(=O)c2cccc(S(=O)(=O)N3CCN(C)CC3)c2)c(OC)c1 | 17 | 12 | / | 8 | /
Cc1ccc(-c2ccc(=O)n(CC(=O)NCCN3CCCCC3C)n2)cc1 (stereo not given) | -20 | / | -7 | / | 0
COC(=O)C1=CN(C2CC2)C=C(C(=O)OC)C1c1ccc(C(F)(F)F)cc1 | 40 | 14 | 88* | 8 | 0
Cc1cccc(NC(=S)NCC(C)CSc2ccc(Cl)cc2)c1 (stereo not given) | 17 | 8 | 86* | 4 | 0
Oc1c(C(c2ccccc2Cl)N2CCCC2)ccc2cccnc12 (stereo not given) | 84* | -1 | 100* | -6 | 0
O=C(c1ccc(S(=O)(=O)c2ccccc2Cl)c([N+](=O)[O-])c1)N1CCN(Cc2ccccc2)CC1 | -6 | -11 | 76* | 2 | 0
CN1CCc2c(sc3nc(SCC(N)=O)n(-c4ccccc4)c(=O)c23)C1 | 16 | -2 | -3 | -1 | 0
CCOC(=O)c1c(C)[nH]c(C(=O)COC(=O)/C=C/c2ccc3c(c2)OCO3)c1C | -2 | -8 | -7 | 6 | 0
CN(CCNC(=O)CN1CCN(Cc2ccccc2Cl)C1=O)Cc1ccccc1 | 38 | 17 | 59* | -3 | 0
COc1cc2c(cc1NS(=O)(=O)N1CCCCC1)oc1ccccc12 | -9 | 6 | 96* | 3 | 0
COc1ccc(-n2ncc3c(NCCCN4CCOCC4)ncnc32)cc1 | 6 | -59 | 9 | -55* | 0
COc1ccc(Sc2nnc(Cc3ccccc3)c3ccccc23)cc1 | 46 | 22 | 85* | 14 | 0
FC(F)(F)c1ccccc1CN1CCN(C2CCCCCC2)CC1 | 29 | 1 | 97* | -9 | -1
CCn1c2c(c(=N)c3ccccc31)CCC2 | 48 | -2 | / | -2 | /
Cc1cccc(C)c1OCCNC(=O)CCC(=O)c1ccccc1 | -2 | 8 | -6 | 1 | -1
Cc1ccnc(Sc2ccc([N+](=O)[O-])cc2[N+](=O)[O-])n1 | 29 | 131* | 100* | 97 | 0
c1cncc(-c2nc(NCc3ccc4c(c3)OCO4)c3ccccc3n2)c1 | 69* | 26 | / | 10 | /
CCOc1cc(S(=O)(=O)n2ccnc2)ccc1Cl | -9 | 6 | 19 | 2 | 0
Cc1ccc(-c2nnc3n2N=C(c2ccccc2)CS3)cc1 | 20 | 11 | -4 | -4 | 0
CN(c1ccccc1)S(=O)(=O)c1ccc(NC(=S)NC(=O)c2ccccc2)cc1 | 8 | 1 | 100* | -11 | 0
Cc1ccc2nc(-c3cccc(N)c3)[nH]c2c1 | -6 | 35 | 7 | 26 | 0
COc1ccccc1CNc1ncc(-c2ccccc2)n1C | 10 | 22 | / | 7 | /
COc1ccc(NC(=S)N(CCc2nc3cc(C)c(C)cc3[nH]2)Cc2cccnc2)cc1 | 53 | 29 | 90* | 5 | 0
SMILES | T cruzi repl | HSF1 activator | L major viab | HSF1 inhib | Hsp70 activator
COc1ccc(NC(=O)Nc2ccc(C(=O)N3CCOCC3)cc2)c(OC)c1 | -8 | 0 | -4 | -16 | 0
Cc1cc([N+](=O)[O-])nn1CCCC(=O)Nc1ccc(Cl)cc1Cl | -1 | 5 | 3 | 0 | 0
Cc1nnsc1C(=O)Nc1ccc(S(=O)(=O)N2CCC(C)CC2)cc1 | -36 | 7 | / | -2 | /
Cc1ccc(S(=O)(=O)N2CCCOC2CNC(=O)C(=O)NC2CCCCC2)cc1 (stereo not given) | 6 | 8 | 9 | 3 | 0
COC(=O)C(NNc1ccc(F)cc1)(NC(=O)c1ccccc1)C(F)(F)F (stereo not given) | / | / | 4 | / | 0
COc1cccc(CN(C)c2nc(-c3cccs3)nc3ccccc23)c1 | 9 | -15 | 92* | -10 | 0
O=C(CN1C2=NCCCN2c2ccccc21)c1ccc([N+](=O)[O-])cc1 | 59* | 7 | 1 | 0 | 0
CN(C)c1nc(C=C(C#N)C#N)c(Cl)n1-c1ccc(F)cc1 | 16 | 95* | 24 | 76 | 0
Cn1nc(C(F)(F)F)c2cc(C(=O)Nc3ccc(F)cc3)sc21 | 10 | 24 | / | 8 | /
COc1cc(C)c(C)cc1S(=O)(=O)N1CCN(Cc2ccc3c(c2)OCO3)CC1 | -6 | 6 | 60* | 2 | 0
CCSc1nnc(NC(=O)C2CCCCC2C(=O)O)s1 (stereo not given) | -10 | -13 | -3 | -4 | 0

From PubChem
